Data: ChEMBL document CHEMBL1157103, “Structure and anti-TB activity of trachylobanes from the liverwort Jungermannia exsertifolia ssp. cordifolia” (2010)
Converted amounts (≈) assume the structure as drawn.

tested on: Mycobacterium tuberculosis; test: Antituberculosis activity against Mycobacterium tuberculosis H37Rv ATCC 27294 after 7 to 10 days by microplate alamar blue assay; format: functional
Method in brief: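 Microdilution in 96-well format. Test materials were incubated with virulent M. tuberculosis H37Rv for 7–10 days at 0.1 to 128 μg/mL. Growth was read fluorometrically with Alamar Blue. MIC90 and percent inhibition were calculated against a 1:10 dilution of the inoculum. Rifampin served as the positive control and DMSO as the negative control.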

Point of comparison: `CC1(C)CCC[C@]2(C)[C@@H]1CC[C@@]13C[C@@H]4[C@@H](C[C@H]12)[C@]4(CO)C3`, MIC90 446 µM (≈ 129 µg/mL). Against it:
- CC1(C)CCC[C@]2(C)[C@@H]1CC[C@@]13C[C@@H]4[C@@H](C[C@H]12)[C@]4(C=O)C3 — 5.2-fold lower, 85 µM (≈ 24.3 µg/mL)
- CC(=O)OC[C@]1(C)[C@H]2CC[C@@]34C[C@@H]5[C@@H](C[C@H]3[C@]2(C)CC[C@H]1O)[C@]5(C)C4 — not separable, > 370 µM
- CC(=O)OC[C@@]1(C(=O)O)[C@H](OC(C)=O)CC[C@@]2(C)[C@@H]3C[C@@H]4[C@H]5C[C@@]3(CC[C@@H]21)C[C@@]45C — not separable, > 306 µM
- CO[C@H]1/C=C/O[C@@]2(C)Oc3c(C)c(O)c4c(O)c(c(/C=N/N5CCN(C)CC5)c(O)c4c3C2=O)NC(=O)/C(C)=C\C=C\[C@H](C)[C@H](O)[C@@H](C)[C@@H](O)[C@@H](C)[C@H](OC(C)=O)[C@@H]1C [RIFAMPIN] — lower, < 0.15 µM
- CC(=O)O[C@@H]1CC[C@@]2(C)[C@@H]3C[C@@H]4[C@H]5C[C@@]3(CC[C@@H]2[C@]1(C)C=O)C[C@@]45C — not separable, > 371 µM
- CC(=O)O[C@@H]1CC[C@]2(C)[C@H](CC[C@@]34C[C@@H]5[C@@H](C[C@H]32)[C@]5(C)C4)C1(C)C — within 1.5-fold, 337 µM (≈ 111 µg/mL)
- CC1(C)[C@H](O)CC[C@]2(C)[C@@H]1CC[C@@]13C[C@@H]4[C@@H](C[C@H]12)[C@]4(C)C3 — 2.1-fold lower, 212 µM (≈ 61.2 µg/mL)
- CC(=O)O[C@@H]1CC[C@]2(C)[C@H](CC[C@@]34C[C@@H]5[C@@H](C[C@H]32)[C@]5(C)C4)[C@]1(C)CO — 2.6-fold lower, 171 µM (≈ 59.3 µg/mL)
- CC1(C)[C@H](O)CC[C@]2(C)[C@@H]1CC[C@@]13C[C@@H]4[C@@H](C[C@H]12)[C@]4(C(=O)O)C3 — not separable, > 402 µM
- CC(=O)O[C@@H]1CC[C@@]2(C)[C@@H]3C[C@@H]4[C@H]5C[C@@]3(CC[C@@H]2[C@@]1(C)C=O)C[C@@]45C — not separable, > 371 µM
- CC1(C)C(=O)CC[C@@]2(C)[C@@H]3C[C@@H]4[C@@H]5C[C@@]3(CC[C@@H]12)C[C@@]45C — 2.6-fold lower, 173 µM (≈ 49.6 µg/mL)
- CC(=O)O[C@@H]1CC[C@]2(C)[C@H](CC[C@@]34C[C@@H]5[C@@H](C[C@H]32)[C@]5(C)C4)[C@@]1(C)CO — not separable, > 370 µM
